Source: publication PMC3437246 (Biochemistry, 2012)
Where two headings read alike, the source gives them in different places.

Columns and labels:
Y567A-P/T binary complex = Y567A-P/T binary complex (Escherichia phage RB69, UniProt Q38087, D222A/D327A/Y567A); experiment: Equilibrium fluorescence titration of dNTP opposite tC°; format: binding, bacteriophage RB69; details: 1mM dNTP added to Y567A-P/T binary complex
Summary of the method: (§1)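 Exonuclease-deficient (D222A/D327A) RB69pol, wild type or Y567A, was expressed in E. coli BL21(DE). Enzyme at 1 μM was mixed with 300 nM 3'-dideoxy (ddC) terminated 13/18mer P/T carrying tC° at template position n, in 66 mM Tris-HCl pH 7.4 with 10 mM MgSO4 at 23°C. Excitation was 364 nm and emission was scanned 380–700 nm. Spectra were corrected for enzyme and buffer fluorescence.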

wt RB69pol = wt RB69pol (Escherichia phage RB69, UniProt Q38087, D222A/D327A); format: biochemical, bacteriophage RB69; details: template tC°; for kpol: 23°C, 10 mM Mg2+
Chain of wt RB69pol (Q38087 whole entry D222A/D327A): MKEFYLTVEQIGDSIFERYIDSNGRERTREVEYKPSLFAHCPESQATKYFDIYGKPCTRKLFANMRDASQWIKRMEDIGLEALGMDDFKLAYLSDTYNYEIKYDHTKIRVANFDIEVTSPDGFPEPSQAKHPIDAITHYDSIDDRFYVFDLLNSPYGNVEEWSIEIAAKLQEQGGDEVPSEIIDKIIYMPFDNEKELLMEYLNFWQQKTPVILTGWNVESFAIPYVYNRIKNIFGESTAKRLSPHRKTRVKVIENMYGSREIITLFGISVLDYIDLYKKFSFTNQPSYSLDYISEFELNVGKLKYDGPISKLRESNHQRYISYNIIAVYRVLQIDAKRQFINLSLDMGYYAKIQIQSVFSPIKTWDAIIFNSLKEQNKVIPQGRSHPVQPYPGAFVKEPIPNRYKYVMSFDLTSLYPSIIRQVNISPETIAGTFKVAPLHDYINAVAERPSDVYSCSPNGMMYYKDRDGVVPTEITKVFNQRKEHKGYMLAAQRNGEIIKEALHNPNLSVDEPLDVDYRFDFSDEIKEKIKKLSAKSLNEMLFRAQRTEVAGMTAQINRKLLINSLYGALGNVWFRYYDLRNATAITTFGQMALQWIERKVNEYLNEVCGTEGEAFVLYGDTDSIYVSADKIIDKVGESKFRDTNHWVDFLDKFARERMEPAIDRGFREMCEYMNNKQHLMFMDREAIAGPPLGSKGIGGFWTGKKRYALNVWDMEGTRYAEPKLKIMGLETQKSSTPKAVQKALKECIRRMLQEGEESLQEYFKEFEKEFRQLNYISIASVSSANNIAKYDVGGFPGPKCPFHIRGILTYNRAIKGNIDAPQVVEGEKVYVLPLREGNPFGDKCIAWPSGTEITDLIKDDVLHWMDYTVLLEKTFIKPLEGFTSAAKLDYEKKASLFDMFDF
Summary of the method: (§2)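 Single-turnover rapid quench was run at 23°C in 66 mM Tris-HCl pH 7.4 using exonuclease-deficient RB69pol. Enzyme plus 5'-32P primer/tC° template was mixed with Mg2+ and varying dNTP for 5 ms to 1 min (final 1 μM enzyme, 90 nM P/T, 10 mM Mg2+). Reactions were EDTA-quenched and resolved on 8 M urea PAGE. kobs came from single-exponential fits, then kpol and Kd,app from a hyperbolic fit; efficiency is kpol/Kd,app.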

RB69pol Y567A mutant = RB69pol Y567A mutant (Escherichia phage RB69, UniProt Q38087, D222A/D327A/Y567A); format: biochemical, bacteriophage RB69; details: for Kpol/Kd,app / kpol: Y567A mutant, template tC°; for kpol: 23°C, 10 mM Mg2+
Chain of RB69pol Y567A mutant (Q38087 whole entry D222A/D327A/Y567A): as the sequence (Q38087 whole entry D222A/D327A) above, with Y567A counted along it
Summary of the method: as §2

[1] = target: T1, wt RB69pol-P/T binary complex (Escherichia phage RB69, UniProt Q38087, D222A/D327A); experiment: Stopped-flow fluorescence of tC° quenching on dGTP binding; parameters: species or system bacteriophage RB69; details: full quenching within instrument dead-time (< 2 ms)
T1 sequence (Q38087 whole entry D222A/D327A, one chain of several): as the sequence (Q38087 whole entry D222A/D327A) above

[2] = target: T1, wt RB69pol-P/T binary complex; experiment: Equilibrium fluorescence titration of dNTP opposite tC°; format: binding, bacteriophage RB69; details: 1mM dNTP added to wt RB69pol-P/T binary complex
Summary of the method: as §1

Y567A RB69pol mutant = Y567A RB69pol mutant (Escherichia phage RB69, UniProt Q38087, D222A/D327A/Y567A); experiment: Stopped-flow fluorescence of tC° quenching on dGTP binding; parameters: species or system bacteriophage RB69
Chain of Y567A RB69pol mutant (Q38087 whole entry D222A/D327A/Y567A): as the sequence (Q38087 whole entry D222A/D327A) above, with Y567A counted along it

Chain of Y567A-P/T binary complex (Q38087 whole entry D222A/D327A/Y567A, one chain of several): as the sequence (Q38087 whole entry D222A/D327A) above, with Y567A counted along it

Row | SMILES | quenching of tC° fluorescence (Y567A-P/T binary complex) | Kpol/Kd,app (wt RB69pol) | fold difference in kpol between dGMP and dAMP (wt RB69pol) | kpol (wt RB69pol) | kpol (wt RB69pol; listed as dAMP) | fold increase of incorporation efficiency opposite tC° (RB69pol Y567A mutant; Y567A mutant relative to wt RB69pol) | Kpol/Kd,app (RB69pol Y567A mutant) | kpol (RB69pol Y567A mutant) | kpol (RB69pol Y567A mutant; listed as dAMP) | rate of tC° fluorescence quenching [1] | quenching of tC° fluorescence [2] | rate of tC° fluorescence quenching (Y567A RB69pol mutant)
1 | Nc1ncnc2c1ncn2[C@H]1C[C@H](O)[C@@H](COP(=O)(O)OP(=O)(O)OP(=O)(O)O)O1 [dATP] | ~15% | 3500 M⁻¹ s⁻¹ | 40 fold | 6 ± 0.2 s⁻¹ | 6 s⁻¹ | 200 fold | 700000 M⁻¹ s⁻¹ | 180 ± 10 s⁻¹ | 180 s⁻¹ | – | – | –
2 | Nc1nc2c(ncn2[C@H]2C[C@H](O)[C@@H](COP(=O)(O)OP(=O)(O)OP(=O)(O)O)O2)c(=O)[nH]1 [dGTP] | about 30% | 1.8e+06 M⁻¹ s⁻¹ | – | 250 ± 7 s⁻¹ | – | – | 4.3e+07 M⁻¹ s⁻¹ | 170 ± 10 s⁻¹ | – | greater than 500 s^−1 | about 30% | > 500 s⁻¹
